Screens deposited in PubChem by Broad Institute.
Shown are actives, neighbours in structure and some others; about 2.1% of the full set was active somewhere.
CAL PDZ FP-1 – CAL PDZ peptide-binding inhibitors, primary screen, biochemical, fluorescence polarization, Cer-tagged CAL PDZ, HTS; 330,000 tested, 0.02% active; Golgi-associated PDZ and coiled-coil motif-containing protein (Homo sapiens), Q9HD26; inhibition, % at 20 µM; purified CAL PDZ, TMR-peptide fluorescence polarization, 1 h;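 active means highest replicate inhibition of at least 40%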;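 further: plate controls were DMSO neutral control wells for no effect and unlabeled competitor peptide control wells for full effect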
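System: purified tagged CAL PDZ domain construct (CerCALP). Schedule: 1 h incubation at room temperature before polarization reading. Medium: 25 mM sodium phosphate pH 7.4, 150 mM NaCl, TCEP, IgG, Thesit. Read-out: percent inhibition from loss of millipolarization. Measured by: FP readout, S and P plane fluorescence. Probe or stimulus: fluorescent TMR peptide probe.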
SR-BI DiI-HDL act – activators of SR-BI mediated DiI-HDL uptake, primary screen, ldlA[mSR-BI] CHO cells, DiI fluorescence. 3 h; 100 = double the neutral-control signal. activation, % at 12.5 µM. 320,000 tested, 0.096% active. AID 504775, 2011;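 active means mean replicate activation of at least 60% and every replicate at or above 60%; inconclusive means mean or all-replicate condition met, but not both; inactive means mean below 60% and not all replicates reaching 60%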;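 further: 0% = median plate neutral-control signal and 100% = twice that signal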
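Test system: SR-BI-overexpressing, LDLR-lacking CHO cells. Measured by: DiI fluorescence, bottom read. Medium: Ham's F12 with 0.5% BSA, HEPES 25 mM, pH 7.4. Timing: 3 h uptake period with compound, 37 °C.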
ARNT TACC3 PPI – disruptors of ARNT/TACC3 protein interaction, primary screen, biochemical, AlphaScreen, single concentration; 390,000 tested, 0.66% active; AlphaScreen His-ARNT PAS-B/GST-TACC3 binding, luminescence; TACC3 fragment carries E629A point mutation; Transforming acidic coiled-coil-containing protein 3 (Homo sapiens), Q9Y6A5; inhibition, % at 9.99 µM;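 active means mean inhibition of replicates at least 50% and at least half of replicates each reaching 50%; inconclusive means half or more replicates reach 50% but mean below 50%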;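 further: 0% = complete ARNT plus TACC3 wells and 100% = ARNT alone without TACC3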
miR-122 sensor – miR-122 Renilla sensor signal increase in Huh7, primary screen, miR-122 inhibitor project, cell-based, single point, plate reader | Huh7 miR-122 Renilla luciferase sensor, 48 h; neutral wells = 0, positive control = 100 | activation (reporter increase), % at 12.5 µM | 340,000 tested, 0.3% active | AID 602342, 2012;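 active means mean replicate activation score at least 90 and every replicate individually at or above 90; inconclusive means only one of the two criteria met; inactive means neither criterion met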;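 further: higher luciferase means less miR-122 activity so hits act as miR-122 inhibitors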
SR-BI HDL uptake – inhibitors of SR-BI mediated HDL lipid uptake, primary screen, ldlA[mSR-BI] cells, fluorescence, single point. Scavenger receptor class B member 1 (Mus musculus), Q61009. ldlA[mSR-BI] CHO cells, DiI-HDL uptake fluorescence, 3 h. inhibition, % at 12.5 µM. 320,000 tested, 0.96% active. AID 488896, 2010;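 active means mean replicate inhibition of at least 70% and a set share of replicates each scoring 70 or more; inconclusive means meets just one of the two criteria; inactive means fails both criteria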;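 further: 0% = median of neutral control wells and 100% = median of positive control wells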
Target sequence (Q61009 whole entry, looked up): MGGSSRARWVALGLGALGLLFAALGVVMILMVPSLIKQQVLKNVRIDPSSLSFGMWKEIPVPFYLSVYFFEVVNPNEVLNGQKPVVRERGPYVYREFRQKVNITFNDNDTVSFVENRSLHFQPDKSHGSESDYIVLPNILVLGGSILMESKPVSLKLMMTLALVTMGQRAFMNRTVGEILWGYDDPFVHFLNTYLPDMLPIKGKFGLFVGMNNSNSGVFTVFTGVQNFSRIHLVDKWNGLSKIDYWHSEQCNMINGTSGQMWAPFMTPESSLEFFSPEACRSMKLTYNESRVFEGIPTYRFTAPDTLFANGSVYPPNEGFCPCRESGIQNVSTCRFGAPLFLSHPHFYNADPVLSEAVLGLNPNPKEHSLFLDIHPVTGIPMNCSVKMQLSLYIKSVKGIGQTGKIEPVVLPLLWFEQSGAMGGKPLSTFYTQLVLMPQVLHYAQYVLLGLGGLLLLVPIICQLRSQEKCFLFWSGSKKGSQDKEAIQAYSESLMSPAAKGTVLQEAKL
CAL PDZ FP-2 – untagged CAL PDZ binding inhibitors, primary screen, biochemical, fluorescence polarization, HTS | Golgi-associated PDZ and coiled-coil motif-containing protein (Homo sapiens), Q9HD26 | purified CAL PDZ, TMR-peptide fluorescence polarization, 1 h | inhibition, % at 24.9 µM | 300,000 tested, 0.92% active;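 active means mean inhibition of at least 30% with at least half of replicates also reaching 30%; inconclusive means no clear call, values can overlap the other calls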;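 further: 0% = DMSO neutral control and 100% = excess unlabeled competitor peptide PRC23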
DiI quench – DiI fluorescence quenching in cell-free counter-screen | cell-free DiI-HDL fluorescence quenching, 30 min | AC50, µM (top dose mostly 35 µM), without a hit: at the highest dose activity change, negative = quenching | shares compounds with SR-BI HDL uptake | 470 tested, 20% active;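 active means quenching, a falling signal, with AC50 below a set limit tied to the top valid dose, actives reach about 32 µM in these data; inconclusive means no clear call, values can overlap the other calls; inactive means rising signal, and the rest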
The depositor's hits bear a star; ? = inconclusive; . = no result shown; [ ] = another dose, or the depositor's remark.

SMILES | CAL PDZ FP-1 | SR-BI DiI-HDL act | ARNT TACC3 PPI | miR-122 sensor | SR-BI HDL uptake | CAL PDZ FP-2 | DiI quench
O=C(Nc1cccc(-c2csc(Nc3ccc(Cl)cc3)n2)c1)c1cccc(C(F)(F)F)c1 | 1 | -110 | . | . | 110* | -2 | 2.1µM*
Cc1c(C(=O)OCCOC(C)C)[nH]c2c1C(=O)CC(c1ccco1)C2 (stereo not drawn) | -2 | -89 | -5 | 55 | 89* | . | -1%
CN1CCN(C(c2ccc(Cl)cc2)c2cc(Cl)c3cccnc3c2O)CC1 (stereo not drawn) | -5 | 5 | 12 | -9 | -5 | -7 | .
Cc1c(C(=O)CN2CCCC(C)(C)C2)c2ccccc2n1C | -1 | -76 | 2 | -3 | 76* | -4 | -1%
COc1cccc(CNC(=O)C[C@@H]2CC[C@@H]3[C@@H](COc4ccc(NC(C)=O)cc4C(=O)N3C)O2)c1 | . | . | -5 | -33[16.7 µM] | . | . | .
CCCNc1ncc2c(=O)[nH][nH]c(=O)c2n1 | 1 | 20 | 81* | . | -20 | 0 | .
Cc1ccccc1N=Nc1c(C)[nH]n(C(N)=S)c1=O | 0 | 20 | -4 | 0 | -20 | -4 | .
Cc1sc(NC(=O)CN2CCOCC2)nc1-c1ccc2c(c1)CCN2S(=O)(=O)c1ccccc1 | -1 | -70 | 3 | 2 | ? | -6 | -2%
Oc1ccc(/C=C/c2nc(-c3ccccc3O)n(-c3ccccc3)n2)cc1 | -1 | -74 | 4 | 28 | 74* | . | 20µM*
O=C(C[C@H]1CC[C@@H]2[C@H](COC[C@H](O)CN2C(=O)c2ccccc2)O1)NCCCN1CCOCC1 | . | . | -2 | 1[16.7 µM] | . | . | .
CC(=O)Nc1ccc(-c2c(C)cc3oc(=O)cc(-c4ccccc4)c3c2C)cc1 | -2 | -67 | 1 | 1 | 67 | -8 | .
CC(=O)c1c(C(C)=O)c(C)n(-c2ccc(C)c(NC(=O)c3ccccc3Cl)c2)c1C | -1 | -79 | 4 | -4 | 79* | -3 | 5%
CS(=O)(=O)N1CCc2cc(C(=O)Nc3cccc([N+](=O)[O-])c3)ccc21 | 0 | -68 | 0 | 2 | 68 | 1 | -13%
CO[C@@H]1CN(C)C(=O)c2ccc(NC(=O)c3ccccc3F)cc2OC[C@H](C)N(C(=O)c2ccccc2F)C[C@@H]1C | . | . | 2 | 37[16.7 µM] | . | . | .
O=C(CSc1cn(CCNC(=O)c2cccs2)c2ccccc12)NCC1CCCO1 (stereo not drawn) | 0 | -3 | 3 | 3 | 3 | -1 | -3%
C=CCOC(=O)c1[nH]c2c(c1C)C(=O)CC(c1cc(OC)c(OC)c(OC)c1)C2 (stereo not drawn) | -1 | -72 | -6 | -7 | 72* | 0 | -1%
CC(C)C(C(=O)OCC(=O)c1ccc2c(c1)NC(=O)CO2)N1C(=O)c2ccccc2C1=O (stereo not drawn) | -3 | -23 | -3 | -3 | 23 | 5 | -1%
O=C1C2C3C=CC(C3)C2C(=O)N1c1cccc(N2C(=O)C3C4C=CC(C4)C3C2=O)n1 (stereo not drawn) | -3 | 2 | 2 | 15 | -2 | -3 | -3%
COC(=O)/C=C/c1ccc2c(c1)S(=O)(=O)N(c1cccc(OC)c1)[C@H]2CC(=O)OC | 1 | -87 | 12 | 1 | 87* | -2 | -5%
COc1ccc(-c2ccc3c(c2)S(=O)(=O)c2cccc(C(=O)N4CCN(c5ccccn5)CC4)c2C3=O)cc1OC | . | . | . | 3 | . | . | .
COc1ccc(NC(=O)c2c(Nc3ccccc3)sc(C(=O)c3ccc(F)cc3)c2N)cc1 | -2 | -122 | -2 | -11 | 122* | 2 | 0.18µM*
O=C(C[C@H]1C[C@@H]2c3cc(NC(=O)CC4CC4)ccc3O[C@@H]2[C@@H](CO)O1)NCc1ccccc1F | . | . | -4 | -2[16.7 µM] | . | . | .
Cc1noc(C)c1S(=O)(=O)N(C)C[C@@H]1OCCCC[C@@H](C)Oc2ccc(NS(=O)(=O)c3ccc(F)cc3)cc2C(=O)N([C@@H](C)CO)C[C@H]1C | . | . | -1 | -12[16.7 µM] | . | . | .
CCCSC1=C(C#N)C(c2ccc(O)c(OC)c2)CC(=O)N1 (stereo not drawn) | 0 | -7 | 5 | -1 | 7 | . | .
COC(=O)C(=Cc1ccc(-c2ccsc2C(=O)OC)o1)C(=O)OC | 0 | -24 | -2 | . | 24 | 1 | .
SMILES | CAL PDZ FP-1 | SR-BI DiI-HDL act | ARNT TACC3 PPI | miR-122 sensor | SR-BI HDL uptake | CAL PDZ FP-2 | DiI quench
O=c1[nH][nH]cc1C=Nc1ccc(Cl)cc1Cl | -1 | 24 | -3 | . | -24 | -1 | .
N#Cc1ccc(C(=O)N2CCC3CC2c2cc(-c4ccc(F)cc4)ccc23)cc1 (stereo not drawn) | -1 | -36 | -3 | 7 | 36 | -3 | -3%
NC(=S)N/N=C/c1cccc(O)c1O | 0 | -47 | . | 6 | 47 | 0 | .
O=C(Cc1ccccc1)NNC(=O)Nc1cccc(Cl)c1 | . | 39 | -10 | 8 | -39 | -2 | .
C[C@H]1CN([C@@H](C)CO)C(=O)c2cc(NC(=O)Nc3ccc(F)cc3)ccc2O[C@@H]1CN(C)Cc1ccc(Oc2ccccc2)cc1 | . | . | -2 | 6[16.7 µM] | . | . | .
COc1cc2c(C#CCCCO)c(-c3ccsc3)oc(=O)c2cc1OC | -2 | -73 | 0 | -7 | ? | -1 | -3%
CCCN1CCN(CCCNC(=O)CN2C(=O)C(CC)Oc3ccccc32)CC1 (stereo not drawn) | -3 | 8 | -7 | -1 | -8 | -1 | .
CCOc1ccc(NC(=O)CN2CCN(CC(=O)Nc3ccc(Cl)c(C(F)(F)F)c3)CC2)cc1 | -2 | -37 | 5 | 0 | 37 | -1 | 1%
COc1ccc(NC(=O)c2cccc(S(=O)(=O)N3CCCCC3)c2)c(OC)c1 | -2 | -41 | -2 | 4 | 41 | -4 | .
CCC(=O)Nc1ccc2c(c1)C(=O)N(C)C[C@H](OC)[C@@H](C)CN(C(=O)c1cnccn1)[C@H](C)CO2 | . | . | -9 | . | . | . | .
CNC[C@H]1Oc2ccc(NC(=O)Nc3c(C)noc3C)cc2C(=O)N([C@H](C)CO)C[C@H]1C | . | . | 4 | 0[16.7 µM] | . | . | .
